Source: PubChem
Hits are enriched below; roughly 0.55% of the tested compounds scored in any of these assays.
TRPML3 ag = activates the human TRPML3 channel | Q8TDD5 | HEK293 TRPML3-YFP, Fluo-8 calcium fluorescence; 100% = the carbachol control signal | activation, % at 3 µM | 220,000 tested, 0.29% active | AID 1448;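 active = activation above its plate's cutoff, the mean activation of the plate's test wells plus 3 SD, cut at about 12% in these data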;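 note: 0% = DMSO only wells and 100% = carbachol wells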
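Test system: TRPML3-YFP stable HEK293 cells. Doses: single point at 3 µM. Incubation: dye loading 1 h 37 °C then 30 min ambient, 125 s read. Signal: Fluo-8 calcium dye fluorescence, ex 470-495, em 515-575 nm. Measure: percent activation from peak-to-basal fluorescence ratio, scaled between DMSO and carbachol.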
V1aR counter = activates human V1a receptor in oxytocin agonist counter-screen | P37288 | CHO-V1R cells, Fluo-8 calcium fluorescence, agonist mode; 0% DMSO, 100% 3 nM vasopressin | activation, % at 3 µM | 320,000 tested, 0.25% active;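 active = activation above the mean activation of all tested compounds plus 3 SD, per screening run, cut at about 20% in these data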;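 note: signal is peak over basal fluorescence ratio across a 100 second FLIPR read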
OXTR ag = human OXTR agonism; activation, % at 3 µM; CHO-OTR cells, Fluo-8 calcium fluorescence; normalized: DMSO 0%, oxytocin 100%; 320,000 tested, 0.32% active; P30559; AID 2435;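 active = activation above the mean of all tested compounds plus 3 SD, cutoff set per screening run, cut at about 20% in these data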;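 note: peak over basal fluorescence ratio from a 100 s FLIPR kinetic read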
Target sequence (P30559 whole entry, looked up): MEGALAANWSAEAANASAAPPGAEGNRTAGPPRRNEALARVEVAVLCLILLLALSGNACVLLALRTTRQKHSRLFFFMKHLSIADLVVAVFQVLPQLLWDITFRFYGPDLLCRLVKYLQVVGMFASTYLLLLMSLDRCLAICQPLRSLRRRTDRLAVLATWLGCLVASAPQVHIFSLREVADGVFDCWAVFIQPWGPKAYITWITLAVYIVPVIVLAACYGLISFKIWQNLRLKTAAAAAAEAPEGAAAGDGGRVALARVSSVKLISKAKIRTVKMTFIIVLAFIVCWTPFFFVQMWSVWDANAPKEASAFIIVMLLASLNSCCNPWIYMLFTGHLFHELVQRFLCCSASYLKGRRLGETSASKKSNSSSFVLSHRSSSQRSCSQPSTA
OXTR potentiate = potentiates the human oxytocin receptor response. CHO-OTR cells, Fluo-8 calcium fluorescence, potentiator mode; 0% = oxytocin EC15, 100% = EC100. activation, % at 3 µM. 320,000 tested, 0.061% active;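 active = activation above that plate's cutoff, the mean activation of tested compounds plus 3 SD, cut at about 6.6% in these data, passing the limit was not always enough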;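 note: 100% uses oxytocin at 75 nM as the full agonist control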
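Assay system: CHO cell line stably expressing human OTR. Reagent: EC15 oxytocin agonist. Dosing: single dose, 3.0 µM nominal final compound concentration. Timing: compound 6 min at room temperature before oxytocin, 100 s read. Signal: kinetic Fluo-8 calcium fluorescence. Controls: oxytocin EC15 low and EC100 high.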
TRPN1 ag = activates the zebrafish TRPN1 channel | 220,000 tested, 0.18% active | HEK293 zebrafish TRPN1-YFP, Fluo-8 calcium fluorescence; 100% = response to 87 µM carbachol | AID 1424 | activation, % at 3 µM;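 active = activation above its plate's cutoff, the mean activation of test wells on that plate plus 3 SD, cut at about 19% in these data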;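 note: 0% = DMSO alone and 100% = 87 µM carbachol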
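Material: zebrafish TRPN1-YFP in HEK293 cells. Doses: one dose of 3 µM, 0.3% DMSO. Incubation: dye 1 h 37 °C plus 30 min RT. Measured by: intracellular calcium fluorescence with Fluo-8.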
OXTR pot cf = confirmation of human oxytocin receptor potentiators | shares compounds with OXTR potentiate | CHO-OTR cells, Fluo-8 calcium fluorescence, potentiation; scaled from low-dose to maximal oxytocin | activation, % at 3 µM | 180 tested, under 10 active | AID 434985;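 active = mean percent activation over triplicates above a cutoff set from solvent-only control plates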;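 note: compounds tested in the presence of an EC15 dose of oxytocin; 0% = EC15 oxytocin with DMSO and 100% = EC100 oxytocin with DMSO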
Active calls of the source: *; x = not tested or not shown.

SMILES	TRPML3 ag	V1aR counter	OXTR ag	OXTR potentiate	TRPN1 ag	OXTR pot cf
COc1ccc(C(=O)/C=C/c2ccccc2)c(OC)c1	-0.2	-1.5	-1.6	-6.2	-1.1	x
CN(C(=O)c1ccc(NC(=O)Cc2cccc([N+](=O)[O-])c2)cc1)C1CC1	x	0.6	1.3	-6.8	x	x
Cc1ccc2c(c1)-n1c(nc3cc(Cl)ccc3c1=O)C(CC(C)C)NC2=O (centres undefined)	x	0.9	-1.3	13.3*	x	-0.5
CCOc1ccc(C(=O)Nc2nnc(SCC(=O)NCC3CCCO3)s2)cc1OCC (centres undefined)	x	0.7	1.3	10.7*	x	-0.1
Cc1ccc(N2C(=O)c3cccc4c(C(=O)O)ccc(c34)C2=O)cc1	1.1	1.2	0.8	-1.2	1.2	x
O=C(N/N=C/c1cn(-c2ccccc2)nc1-c1ccccc1)c1ccco1	-0.6	-0.9	-1.3	9.9*	0.7	-2.5
O=C(Nc1ccc2c(c1)OCO2)C1CC(c2ccc(Cl)cc2)=NO1 (centres undefined)	-0.6	0.9	-0.2	-4.0	-0.2	x
CN(CC(=O)Nc1cccc(F)c1)C(=O)CCSc1ccc(F)cc1	x	4.3	4.1	-13.1	x	x
O=C(NC(Cc1cccc(F)c1)C(=O)O)C1CCCCC1 (centres undefined)	x	0.6	0.6	8.1*	x	-10.1
CCN1CCCC1CNCc1cc(OC)c(OC)c(OC)c1 (centres undefined)	0.5	1.5	3.3	13.0*	1.7	-5.3
Fc1ccc(C2CCNCC2COc2ccc3c(c2)OCO3)cc1 (centres undefined)	x	3.3	11.8	-8.4	x	x
O=C(O)CN(c1ccccc1F)S(=O)(=O)c1ccccc1	0.2	0.1	1.0	10.7*	0.6	-5.0
CC(=O)c1cccc(NC(=O)CN2C=NS(=O)(=O)c3ccc(C)cc32)c1	x	1.0	0.4	-1.9	x	x
Cc1ccccc1-c1nc(CN(C)C(C)c2ccon2)c(C)o1 (centres undefined)	-0.3	-1.2	-1.3	12.8*	-1.1	-0.7
COc1ccc(-c2csc(NC(=O)c3ccccc3F)n2)cc1	x	1.4	-1.0	-11.1	x	x
COc1ccc(C(=O)NNC(=O)c2ccc(F)c(S(=O)(=O)N3CCOCC3)c2)cc1	x	0.7	1.5	13.7*	x	-5.1
Cn1c(=O)c2[nH]c(-c3ccccc3Cl)c(O)c2n(C)c1=O	7.1	3.0	1.2	22.4*	10.7	-4.6
COc1cccc2cc(C(=O)CS(=O)(=O)c3ccc(C)cc3)c(=O)oc12	x	0.3	-0.3	-6.6	x	x
Cc1ccccc1-c1nnc(SCC(=O)Nc2c(C)n(C)n(-c3ccccc3)c2=O)o1	1.2	-0.3	0.6	11.3*	-0.5	-0.1
O=C(/C=C/c1ccco1)OCC(=O)c1ccc(OC(F)F)cc1	x	0.8	-1.6	-5.7	x	x
CN(C)CC(O)COC(c1ccccc1)c1ccccc1 (centres undefined)	0.5	2.7	0.8	10.8*	-0.3	1.2
Cc1ccc(-c2csc(NC(=O)C3CCN(S(=O)(=O)c4cccs4)CC3)n2)cc1	4.1	5.3	6.5	-3.8	3.2	x
O=c1[nH]c(SCc2ccccc2Cl)nc2c1CCC2	-0.1	-0.5	-1.3	-2.9	-0.5	x
O=C(NCc1cccc(CNC(=O)c2ccco2)c1)c1ccco1	1.0	0.2	0.4	-4.7	1.1	x
COC(=O)c1cc(C(=O)Nc2cccc(C)n2)cc([N+](=O)[O-])c1	0.1	-0.6	-0.9	9.1*	-0.5	0.1
O=C(N/N=C\c1cn(-c2ccccc2)nc1-c1ccccc1)c1ccc(Br)o1	-0.4	0.6	-0.8	-15.5	-0.6	x
COC(=O)c1cn(-c2nc(C)c3c(n2)CCC3)nn1	0.2	0.6	0.1	-6.8	1.3	x
O=C(CCCSc1nc2ccccc2[nH]1)NCc1ccccc1	-0.6	2.5	-1.2	12.0*	-1.5	-8.2
CCC(=O)Nn1c(C2CCC2)nc2ccccc2c1=O	x	-0.3	-0.8	12.7*	x	-1.8
